# From PubChem BioAssay AID1217 (Sanford-Burnham Center for Chemical Genomics, 2008)
# The campaign covered roughly 190,000 compounds. About 1,300 (0.68%) were called active. What follows is part of a selection rich in actives, with near analogues and random picks from the rest. Values without a mark were called inactive.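 The calls were made as follows: active = primary screen inhibition at 20 µM above a set limit (cut at about 50% in these data); inactive = the rest.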
# System: diaphorase (Clostridium kluyveri)
# Assay: compounds blocking diaphorase resazurin reduction – biochemical, uHTS, resorufin fluorescence, counter-screen for diaphorase-coupled primary assays, primary screen (AID 1217);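 also: plate controls were DMSO with full reaction for no effect and wells lacking NADH for full effect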
# Details: diaphorase resazurin-to-resorufin fluorescence, NADH, 16 min; at 20 µM; stronger effect = higher value; bacterial (C. kluyveri) enzyme, not human
# Summary of the method: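 Assay system: diaphorase enzyme from Clostridium kluyveri; Input: enzyme working solution with 0.14 U/mL diaphorase; Timing: 16 min at room temperature; Technique: resorufin fluorescence, excitation 544 nm, emission 590 nm; Benchmarks: positive control minus NADH, DMSO neutral control.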
row,Compound,inhibition
1,O=C(NNC(=O)C1CCN(c2ncccn2)CC1)c1ccccc1,-1.9%
2,Cc1nn(-c2ccccc2)c(C)c1C(=O)OCC(=O)NC(=O)NC1CCCCC1,57.3% (active)
3,Cn1c(-c2ccco2)nc2cc3ccccc3cc21,18.4%
4,O=C(COC(=O)c1ccccc1SCC(=O)NC1CCCCC1)NC1CCCCC1,3.2%
5,CCc1ccc(NC2Nc3cc(C)nn3S2)cc1 (stereo not given),8.9%
6,CCN(CC)C(=O)Cn1cc(S(=O)(=O)CC(=O)NCc2ccc3c(c2)OCO3)c2ccccc21,10.1%
7,COc1ccc(C[C@H]2CN3C(=NC[C@H]3C)N2CCNC(=O)CCC2CCCCC2)cc1,0.9%
8,COc1ccc(OC)c(C(c2nnnn2C(C)(C)C)N2CCc3ccccc3C2)c1 (stereo not given),29.8%
9,CCN(CC)c1ccc2cc(C(N)=O)/c(=N\NC(=O)c3ccncc3)oc2c1,25%
10,COC(=O)c1ccc(OCC(=O)NC(C)(C)C)cc1,-15.5%
11,CCn1c(O)c(N=NC2=NC(=O)CS2)c2cc(C)ccc21,86.4% (active)
12,Cc1ccc(SCC(=O)c2sc(-c3ccccc3)nc2C)cc1,20.1%
13,c1ccc(CSc2nnc(-c3ccco3)c(-c3ccco3)n2)cc1,52.9% (active)
14,CCc1ccc(NC(=O)Cn2nc(C)c([N+](=O)[O-])c2C)cc1,12.1%
15,COc1ccc(C(=O)NC(=S)NNC(=O)c2c(-c3ccccc3)noc2C)cc1,38.4%
16,CCCCCC(=O)Nc1ccc(C(=O)N/N=C/c2ccc([N+](=O)[O-])cc2)cc1,4.9%
17,CC(/C=N/NC(=O)c1cc(-c2ccc3ccccc3c2)n[nH]1)=C\c1ccco1,5.2%
18,Cc1nc(-c2ccccc2)cn2c1nc1ccccc12,16%
19,O=C(CSc1ccc(-c2ccco2)nn1)NCc1ccc2c(c1)OCO2,18.6%
20,COc1cccc(CN(C)CC(=O)Nc2ccccc2C(=O)Nc2ccccc2)c1,26.6%
21,CN(C)c1nc(-c2cccnc2)nc(-c2ccc(Cl)cc2)c1C#N,-10.7%
22,O=C(CCN1CCN(c2ccccc2)CC1)NNC(=S)Nc1ccccc1,20.6%
23,c1cnn(-c2cc(N3CCOCC3)ncn2)c1,15.6%
24,COc1cccc(NC(=O)c2ccc(S(=O)(=O)N(C)C)cc2)c1,5.6%
25,Cc1coc(C)c1C(=O)CC1(O)C(=O)N(C)c2ccc(Cl)cc21 (stereo not given),51.4% (active)

row,Compound,inhibition
1,COCCn1nnnc1C(c1cc2ccc(OC)cc2[nH]c1=O)N1CCc2ccccc2C1 (stereo not given),52.1% (active)
2,COC(=O)C1CCN(C(=O)c2cc(=O)[nH]c3ccccc23)CC1,6.4%
3,CN(c1ccc(C(=O)NCc2ccccn2)cc1)S(C)(=O)=O,5.3%
4,O=C1CCCC2=C1C(c1cccs1)CC(=O)N2c1ccc(F)cc1 (stereo not given),6.3%
5,CCOc1ccc(CN2CCN(Cc3ccc(C)o3)CC2CCO)cc1 (stereo not given),-6.4%
6,COc1ccc(CCn2c(=N)c(C(=O)NCc3ccco3)cc3c(=O)n4cccc(C)c4nc32)cc1,8.1%
7,Cc1ccc(C)c(-n2cc(CN3CCN(C(=O)c4ncn[nH]4)CC3)c(-c3ccccc3)n2)c1,13.7%
8,NC(=O)Cc1ccc2sc(-c3ccccc3)nc2c1,12.5%
9,Fc1ccccc1N=C1Nc2cccc3cccc1c23,12.1%
10,O=C(C1CCN(S(=O)(=O)c2ccc(Br)s2)CC1)N1CCN(C2CCCCC2)CC1,18.2%
11,O=c1c(-c2ccccc2)coc2cc(O)ccc12,-8.4%
12,O=C(COc1ccc(Cl)cc1)NCc1nnc(SCC(=O)NCC2CCCO2)o1 (stereo not given),3.2%
13,CC(=O)Nc1ccc(NC(=O)c2sc3nc4c(c(-c5ccc(C)cc5)c3c2N)CCC4)cc1,51.1% (active)
14,Cn1c(SCC(=O)N2CCCc3ccccc32)nc2ccccc2c1=O,5.1%
15,COc1ccc(NC(=O)Nc2ccc3nsnc3c2)cc1,15.1%
16,O=C(CN1C(=O)c2cccc3cccc1c23)Nc1ccccc1,-6.4%
17,Cc1ccc(-c2n[nH]c(=S)n2/N=C/c2cc3c(cc2[N+](=O)[O-])OCO3)cc1,69.3% (active)
18,O=C(CCc1ccccc1)NNC(=O)c1ccc(Br)cc1,-5.7%
19,C=CCN1C(=O)C(O)(CC(=O)c2ccc(Cl)cc2)c2ccccc21 (stereo not given),20%
20,CCOc1cc(/C=N/NC(=O)c2ccc(CSc3nncn3C)cc2)ccc1OCC(=O)N1CCOCC1,-14%
21,C/C(=N\Nc1ccc([N+](=O)[O-])cc1)c1ccc(-n2nncc2C(C)(C)C)cc1,5%
22,CN(C(=O)c1c(Cl)cnn1C)C12CC3CC(CC(C3)C1)C2,3.9%
23,CCn1cc(C(=O)N2CCN(Cc3ccc4c(c3)OCO4)CC2)c2cc(OC)c(OC)cc2c1=O,10.4%
24,Oc1ccc(/C=N/Nc2ccc(C(F)(F)F)cn2)cc1O,53.7% (active)
25,CC(=O)Nc1ccc(S(=O)(=O)N(CCc2ccccc2)CC(=O)N/N=C/c2ccc(C(=O)O)cc2)cc1,0.3%

row,Compound,inhibition
1,O=C(O)c1cccc(S(=O)(=O)Nc2ccc(O)cc2Sc2nc3ccccc3s2)c1,7.5%
2,CC(C)c1ccc(Nc2nnc(SCC(=O)c3nnc(-c4ccccc4)o3)s2)cc1,18.8%
3,Cc1cc(C)c(C#N)c(SCc2[nH]nc3c2C(c2ccccc2)C(C#N)=C(N)O3)n1 (stereo not given),53% (active)
4,Cc1noc(/C=C/c2ccco2)c1S(=O)(=O)N1CCC(C(=O)Nc2ccc(Cl)cn2)CC1,14.1%
5,Oc1ccccc1/C=N/n1c(-c2cccs2)n[nH]c1=S,35.3%
6,CC(=O)n1cc([C@@H]2C=C(C(=O)N3CCN(Cc4ccc5c(c4)OCO5)CC3)O[C@H](OCc3ccc(CO)cc3)C2)c2ccccc21,53.6% (active)
7,Cc1c(CN2CCCC(C(=O)c3cccc(Cl)c3)C2)c(=O)n(-c2ccccc2)n1C (stereo not given),15.1%
8,c1ccc(-c2nnc3n2NC(c2ccc4c(c2)OCO4)S3)cc1 (stereo not given),50% (active)
9,Cc1ccc(CNC(=O)Cn2c(=O)c3sccc3n(Cc3cccc([N+](=O)[O-])c3)c2=O)cc1,-2.4%
10,CCCn1c(SCC(=O)N2CCc3ccccc32)nnc1-c1ccncc1,6.2%
11,Cc1cc(C(=O)N/N=C/c2ccc(N3CCOCC3)cc2)c(C)o1,-7.7%
12,Cc1cccc(NC(=O)c2sc3nc4c(c(-c5ccco5)c3c2N)CCC4)c1,61.2% (active)
13,Cc1cccc(NC(=O)Nc2ccc3c(c2)OCO3)n1,18.3%
14,NC(=O)c1sc2nc3c(c(-c4ccccc4)c2c1N)CCC3,36.8%
15,CCOc1ccc(-n2c(O)c(/C=N/Nc3nc(C)cc(C)n3)c3ccccc3c2=O)cc1,-1.1%
16,COC(=O)C1=C(C)NC(=O)CC1c1ccccc1OC (stereo not given),6.8%
17,COc1ccccc1Oc1ccc(S(=O)(=O)Nc2cccnc2)cc1,9.6%
18,COc1cc(CNCCN(C)C)ccc1OCc1c(F)cccc1Cl,3.9%
19,Cc1cccc(C)c1NC(=O)CSc1nnc(-c2ccccc2)n1Cc1ccc2c(c1)OCO2,-6.5%
20,O=C(NCc1ccccn1)c1ccc2nc(-c3ccco3)c(-c3ccco3)nc2c1,51% (active)
21,O=C(Nc1ccccc1-c1ccccc1)c1cccs1,7.8%
22,O=[N+]([O-])c1c(NCCO)cc(Sc2nc3ccccc3s2)c2nonc12,58% (active)
23,Cc1nn(C)cc1C(=O)Nc1ccccc1Br,13.9%
24,CCn1cc(C(=O)NCc2ccc3c(c2)OCO3)c2cc(OC)c(OC)cc2c1=O,59.4% (active)
25,CC(=O)Nc1ccc(S(=O)(=O)NC(C)C(=O)OCC(=O)NC2CCCC2)cc1 (stereo not given),6.2%

row,Compound,inhibition
1,CC(C)(C)N(CC#CCC(O)(c1ccccc1)C1CCCC1)CCO (stereo not given),57.2% (active)
2,O=C(N/N=C/c1ccc2c(c1)OCO2)C(=O)N1CCCC1,-1.9%
3,O=C(Cc1ccccc1)NCC1OCCc2ccccc21 (stereo not given),24.1%
4,Brc1cc(/C=N/n2cnnc2)oc1Br,-5.6%
5,N#Cc1c(-c2ccc(F)cc2)cc(C2CC2)nc1SCC(=O)c1cccs1,12.8%
6,COc1cccc(NC(=S)N(Cc2ccc(C)cc2)Cc2ccccn2)c1,3.1%
7,N#CC1=C(N)Oc2[nH]c(=S)[nH]c(=O)c2C12C(=O)Nc1ccccc12 (stereo not given),25.5%
8,O=C(CSc1ccc2nnc(-c3ccccc3)n2n1)N1CCCc2ccccc21,56.2% (active)
9,O=C(N/N=C/c1ccc(O)c(O)c1)C1c2ccccc2Oc2ccccc21,37.6%
10,CC1CCC2(CC1)NC(=O)N(Cc1nnc(-c3cccs3)o1)C2=O (stereo not given),8.2%
11,c1ccc(-c2cc3c(NCC4COc5ccccc5O4)ncnc3s2)cc1 (stereo not given),14.4%
12,Cc1cc(=O)[nH]c(=S)[nH]1,5.9%
13,OC(COCc1ccco1)CN1CCN(c2ccccc2)CC1 (stereo not given),3.1%
14,CCN(C(=O)COC(=O)c1ccc(COc2ccc3c(C)cc(=O)oc3c2)cc1)C1CCS(=O)(=O)C1 (stereo not given),0.7%
15,Cc1c(Cl)cccc1NC(=O)CSc1ccc(-c2cccnc2)nn1,-1.3%
16,O=C(OCc1cc(Cl)ccc1OC(F)F)c1cccnc1,10.6%
17,COc1ccc(S(=O)(=O)Nc2cccnc2)c(Cl)c1Cl,77.2% (active)
18,COc1cccc(CNn2cn[nH]c2=S)c1OCc1ccccc1,79.8% (active)
19,Cc1ccc(-n2[nH]c(C)c(/C=N/NC(=O)c3cccc([N+](=O)[O-])c3)c2=O)cc1C,22%
20,Cc1nc(-c2ccccc2)sc1C(=O)/C=C/c1ccccc1,13.8%
21,CC(C)(C)C1CCC(C(=O)Nc2cccnc2)CC1 (stereo not given),6.1%
22,CC(C)CCN1CCN(Cc2cn[nH]c2C2CCCCC2)CC1CCO (stereo not given),8.8%
23,CN(Cc1ccccc1)C(=O)COC(=O)c1ccccc1Nc1ccccc1,28.3%
24,COc1ccc2c(c1)C(C)=CC(C)(C)N2C(=O)Nc1ccccc1,74.3% (active)
25,CN(C)NC(=O)C(NC(=O)c1ccc(N)cc1)C12CC3CC(CC(C3)C1)C2 (stereo not given),4.7%
